Tests used:
BV-2 [1] = assay: Inhibition of LPS-induced TNFalpha production in mouse BV2 cells measured as mean channel fluorescence at 5 uM
[2] = Inhibition of PMA-induced ROS production in human leukocytes at 25 uM; assay type: functional; details: Leukocyte
[3] = Inhibition of fMLP-induced ROS production in human leukocytes at 25 uM; assay type: functional; details: Leukocyte
CD4+ve Th [4] = assay: Inhibition of PMA plus ionomycin-induced IL2 production in human CD4+ Th cells measured as mean channel fluorescence at 5 uM; assay type: functional
Outline: (§1)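 Human leukocytes were stimulated with PMA plus ionomycin. IL-2 (CD4+ Th cells) and IFN-γ (CD8+ cells) were measured by intracellular cytokine staining and read as mean channel fluorescence. Significance was tested against activator alone (P<0.05).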

CD4+ve Th [5] = assay: Inhibition of PMA plus ionomycin-induced IL2 production in human CD4+ Th cells measured as mean channel fluorescence at 25 uM; assay type: functional
Outline: as §1

BV-2 [6] = assay: Inhibition of NOS-dependent nitric oxide production in mouse BV2 cells; assay type: functional, cell-based
Outline: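 Murine BV2 microglial cells. NOX activity was read as ROS production and NOS activity as NO production. DPI (NOX inhibitor) and L-NAME (NOS inhibitor) served as positive controls. IC50 is the mean ± SEM of 5–6 experiments on different days with cells from different passages.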

BV-2 [7] = assay: Inhibition of LPS-induced TNFalpha production in mouse BV2 cells measured as mean channel fluorescence at 25 uM
[8] = Cytotoxicity against microglial cells at 10 uM; details: mouse, microglia
[9] = Inhibition of PMA plus ionomycin-induced IFN-gamma production in human CD8+ leukocytes measured as mean channel fluorescence at 5 uM; assay type: functional
Outline: as §1

[10] = Cytotoxicity against microglial cells at 5 uM; details: mouse, microglia
[11] = Inhibition of PMA plus ionomycin-induced IFN-gamma production in human CD8+ leukocytes measured as mean channel fluorescence at 25 uM; assay type: functional
Outline: as §1

[12] = Cytotoxicity against microglial cells at 25 uM; details: mouse, microglia
[13] = Inhibition of fMLP-induced ROS production in human PMN; assay type: functional
Outline: (§2)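 Peripheral human neutrophils (PMN) or mononuclear cells (MNC) were stimulated with PMA (a PKC activator) or fMLP to induce ROS. IC50 is the mean ± SEM of 3–5 experiments on different days with cells from different donors.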

[14] = Inhibition of PMA-induced ROS production in human PMN; assay type: functional
Outline: as §2

[15] = Inhibition of PMA-induced ROS production in human mononuclear leukocytes; assay type: functional, cell-based
Outline: as §2

[16] = Inhibition of fMLP-induced ROS production in human mononuclear leukocytes; assay type: functional, cell-based
Outline: as §2

[17] = Inhibition of fMLP-induced calcium mobilisation in human peripheral leukocytes at 25 uM; assay type: functional
Outline: (§3)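 Human leukocytes were preloaded with Fura-2, and intracellular Ca2+ rise was followed after fMLP stimulation. Inhibition is expressed as % of the calcium increment in drug-free samples (taken as 100%). Values are the mean ± SEM of 3 experiments on different days with different donors.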

[18] = DPPH radical scavenging activity; assay type: functional
[19] = biological target: T1, Protein kinase C (PKC) (Homo sapiens) (UniProt O94806+P41743+P17252+P05129+Q05655+P05771+Q05513+Q02156+P24723+Q15139+Q04759); assay: Inhibition of PKC in human peripheral leucocytes at 5 uM by ELISA; assay type: cell-based
Outline: (§4)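 Protein kinase activity in human leukocytes is expressed as % inhibition relative to drug-free samples (taken as 100%). Values are the mean ± SEM of 3 experiments on different days with cells from different donors.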

[20] = Inhibition of fMLP-induced calcium mobilisation in human peripheral leukocytes at 5 uM; assay type: functional
Outline: as §3

BV-2 [21] = assay: Inhibition of NADPH oxidase-dependent reactive oxygen species production in mouse BV2 cells
[22] = biological target: T1, Protein kinase C (PKC) (Homo sapiens); assay: Inhibition of PKC at 25 uM by ELISA; assay type: protein assay
Outline: as §4

| SMILES | IC50 (BV-2 [6]) | Activity (BV-2 [1]) | Activity (CD4+ve Th [4]) | Activity (CD4+ve Th [5]) | Activity (BV-2 [7]) | Activity [8] | Activity [9] | Activity [10] | Activity [11] | Activity [12] | other results |
| --- | --- | --- | --- | --- | --- | --- | --- | --- | --- | --- | --- |
| Cc1c(C)c2c(c(C)c1O)CCC(C)(C(=O)O)O2 (stereo unspecified) [TROLOX] |  |  |  |  |  |  |  |  |  |  | IC50 [18]: 40.5 µM |
| COC(=O)[C@@H](N)CCCNC(=N)N[N+](=O)[O-] [L-NAME] | 36 µM |  |  |  |  |  |  |  |  |  |  |
| c1ccc2c(c1)[I+]c1ccccc1-2 [DIPHENYLENEIODONIUM] |  |  |  |  |  |  |  |  |  |  | IC50 (BV-2 [21]): 10.2 µM |
| O=c1c(O)c(-c2ccc(O)c(O)c2)oc2cc(O)cc(O)c12 [QUERCETIN] |  |  |  |  |  |  |  |  |  |  | IC50 [13]: 2.5 µM; IC50 [14]: 5.5 µM; IC50 [15]: 3.1 µM; IC50 [16]: 4 µM |

Continued, in another order:

| IC50 (BV-2 [6]) | SMILES | Activity (BV-2 [1]) | Activity (CD4+ve Th [4]) | Activity (CD4+ve Th [5]) | Activity (BV-2 [7]) | Activity [8] | Activity [9] | Activity [10] | Activity [11] | Activity [12] | other results |
| --- | --- | --- | --- | --- | --- | --- | --- | --- | --- | --- | --- |
| 19 µM | COc1cc(C/C=C/c2c(OC)cc(OCc3ccccc3)c(OC)c2OC)ccc1OCc1ccccc1 | 164 | 101 | 103 | 155 | 8.1% | 60 | 8.6% | 65 | 10% | inhibition at 25 µM [2]: 20%; inhibition at 25 µM [3]: 37% |
| 24 µM | COc1cc(CCCc2c(OC)cc(O)c(OC)c2OC)ccc1O [VISCOLIN] | 155 | 99 | 112 | 121 | 8.9% | 72 | 9.6% | 67 | 14.6% | IC50 [13]: 1.4 µM; IC50 [14]: 12 µM; IC50 [15]: 8.3 µM; IC50 [16]: 2.5 µM; inhibition at 25 µM [17]: 53.5%; IC50 [18]: 49.2 µM; inhibition [19]: 34.4%; inhibition at 5 µM [20]: 36.7%; IC50 (BV-2 [21]): 29.2 µM; inhibition [22]: 48.8% |
| 20 µM | COc1cc(CCCc2c(OC)cc(OCc3ccccc3)c(OC)c2OC)ccc1OCc1ccccc1 | 164 | 100 | 102 | 154 | 8.9% | 59 | 14.6% | 65 | 9.6% | inhibition at 25 µM [2]: 20%; inhibition at 25 µM [3]: 37% |

— ChEMBL document CHEMBL1146177, “Total synthesis and biological evaluation of viscolin, a 1,3-diphenylpropane as a novel potent anti-inflammatory agent” (Bioorg Med Chem Lett, 2006)
